The source made the active and inactive calls. The rule behind the calls is not given here.
What was measured:
A549 [1] = assay: Inhibition of alpha-tubulin polymerization in human A549 cells assessed as increase in soluble tubulin fraction at 1 uM after 48 hrs by Western blot method; type: cell-based
Method in brief: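 A549 cells (1 × 10⁵/well) treated at 1 µM for 48 h alongside DMSO, CA-4 and paclitaxel controls. Soluble fraction released with warm Pipes-KOH pH 6.8/Triton lysis buffer (3 min, 30 °C); insoluble fraction taken in Laemmli buffer. Both fractions blotted on SDS-10% PAGE with anti-α-tubulin and ECL detection.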

A549 [2] = assay: Induction of apoptosis in human A549 cells assessed as early apoptotic cells at 50 nM after 48 hrs by Annexin-V FITC/propidium iodide staining based flow cytometry (reference value: 5.2%); type: functional
[3] = Cell cycle arrest in human A549 cells assessed as accumulation at G2/M phase at 50 nM after 48 hrs by propidium iodide staining based flow cytometry (reference value: 12.1%); type: functional
Method in brief: (§1)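 A549 cells exposed for 48 h at 50 or 100 nM. Cells harvested, washed in PBS, fixed in ice-cold 70% ethanol and stained with propidium iodide. Phase distribution (G0/G1, S, G2/M) measured by flow cytometry against untreated cells.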

A549 [4] = assay: Induction of mitochondrial membrane potential loss in human A549 cells assessed as intact mitochondrial membrane at 50 nM after 48 hrs by JC-1 staining based flow cytometry (reference value: 95.9%); type: functional
A549 [5] = assay: Induction of ROS generation in human A549 cells at 100 nM after 48 hrs by DCFDA staining based flow cytometry (reference value: 4.4%); type: functional
A549 [6] = assay: Induction of apoptosis in human A549 cells assessed as early apoptotic cells at 100 nM after 48 hrs by Annexin-V FITC/propidium iodide staining based flow cytometry (reference value: 5.2%); type: functional
[7] = Cell cycle arrest in human A549 cells assessed as accumulation at G2/M phase at 100 nM after 48 hrs by propidium iodide staining based flow cytometry; type: functional; method in brief: as §1
A549 [8] = assay: Induction of apoptosis in human A549 cells assessed as late apoptotic cells at 50 nM after 48 hrs by Annexin-V FITC/propidium iodide staining based flow cytometry (reference value: 0.6%); type: functional
[9] = Antiproliferative activity against human DU145 cells after 48 hrs by MTT assay; type: functional, cell-based; details: DU-145, 48 h
Method in brief: (§2)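 MTT assay. Cells seeded in DMEM with 10% FBS and left 24 h at 37 °C in CO2 before compound treatment for 48 h. MTT (5 mg/mL stock) added for 4 h, formazan dissolved in DMSO, absorbance read at 570 nm. IC50 taken as the mean of three independent experiments.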

[10] = Cell cycle arrest in human A549 cells assessed as accumulation at S phase at 100 nM after 48 hrs by propidium iodide staining based flow cytometry (reference value: 9.4%); type: functional; method in brief: as §1
[11] = Antiproliferative activity against human MCF7 cells after 48 hrs by MTT assay; type: functional, cell-based; details: MCF7, 48 h; method in brief: as §2
A549 [12] = assay: Induction of apoptosis in human A549 cells after 48 hrs by Annexin-V FITC/propidium iodide staining based flow cytometry; type: functional, cell-based
A549 [13] = assay: Induction of mitochondrial membrane potential loss in human A549 cells assessed as intact mitochondrial membrane at 100 nM after 48 hrs by JC-1 staining based flow cytometry (reference value: 95.9%); type: functional
A549 [14] = assay: Inhibition of alpha-tubulin polymerization in human A549 cells assessed as disruption of microtubule organization at 50 nM after 48 hrs by FITC/DAPI staining based immunofluorescence microscopic assay; type: cell-based
Method in brief: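 A549 cells on coverslips treated at 50 nM for 48 h. Fixed in 3.5% formaldehyde/PBS, permeabilized with Triton X-100/Tween-20, blocked in 2% BSA. Anti-tubulin primary (1:200, 4 h) and FITC anti-mouse secondary (1:500, 1 h), DAPI mounting, confocal imaging.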

A549 [15] = assay: Induction of apoptosis in human A549 cells assessed as live cells at 50 nM after 48 hrs by Annexin-V FITC/propidium iodide staining based flow cytometry (reference value: 94.2%); type: functional
[16] = Antiproliferative activity against human HeLa cells after 48 hrs by MTT assay; type: functional, cell-based; method in brief: as §2
A549 [17] = assay: Induction of mitochondrial membrane potential loss in human A549 cells at 100 nM after 48 hrs by JC-1 staining based flow cytometry (reference value: 3.8%); type: functional
A549 [18] = assay: Induction of mitochondrial membrane potential loss in human A549 cells at 50 nM after 48 hrs by JC-1 staining based flow cytometry (reference value: 3.8%); type: functional
A549 [19] = assay: Induction of apoptosis in human A549 cells assessed as late apoptotic cells at 100 nM after 48 hrs by Annexin-V FITC/propidium iodide staining based flow cytometry (reference value: 0.6%); type: functional
[20] = Depolarization of mitochondrial membrane potential in human A549 cells after 48 hrs by JC-1 staining based flow cytometry; type: functional, cell-based
A549 [21] = assay: Induction of apoptosis in human A549 cells assessed as necrotic cells at 100 nM after 48 hrs by Annexin-V FITC/propidium iodide staining based flow cytometry (reference value: 0.1%); type: functional
Sus scrofa = species on record: Sus scrofa; assay: Inhibition of porcine brain tubulin polymerization at 3 uM in presence of GTP by fluorescence assay relative to control
Method in brief: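 Fluorescence-reporter tubulin polymerization kit: PEM buffer with […], compound at 3 µM final, CA-4 as positive control. Fluorescence followed at ex 360/em 420 nm for 1 h at 37 °C. Mean ± SD of two experiments run in triplicate.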

A549 [22] = assay: Induction of apoptosis in human A549 cells assessed as increase in caspase-3 expression at 50 nM after 48 hrs by Western blot method; type: functional, cell-based
Method in brief: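 Caspase-3 western blot of A549 lysates after 48 h at 50 nM. Proteins extracted in RIPA buffer, 50 µg per lane on 10% SDS-PAGE, transferred to PVDF and blocked with BSA. Primary antibody incubated 24 h, HRP secondary 1 h, chemiluminescent detection, with β-actin as loading control.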

[23] = Cell cycle arrest in human A549 cells assessed as accumulation at G2/M phase after 48 hrs by propidium iodide staining based flow cytometry; type: functional; method in brief: as §1
[24] = Antiproliferative activity against human A549 cells after 48 hrs by MTT assay; type: functional, cell-based; details: A549, 48 h; method in brief: as §2
A549 [25] = assay: Induction of apoptosis in human A549 cells assessed as necrotic cells at 50 nM after 48 hrs by Annexin-V FITC/propidium iodide staining based flow cytometry (reference value: 0.1%); type: functional
[26] = Antiproliferative activity against human HepG2 cells after 48 hrs by MTT assay; type: functional, cell-based; details: HepG2, 48 h; method in brief: as §2
A549 [27] = assay: Induction of ROS generation in human A549 cells at 50 nM after 48 hrs by DCFDA staining based flow cytometry (reference value: 4.4%); type: functional
[28] = Cell cycle arrest in human A549 cells assessed as accumulation at S phase at 50 nM after 48 hrs by propidium iodide staining based flow cytometry (reference value: 9.4%); type: functional; method in brief: as §1
A549 [29] = assay: Induction of apoptosis in human A549 cells assessed as live cells at 100 nM after 48 hrs by Annexin-V FITC/propidium iodide staining based flow cytometry (reference value: 94.2%); type: functional
[30] = Inhibition of porcine brain tubulin polymerization in presence of GTP by fluorescence assay; parameters: species or system Sus scrofa
Method in brief: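 Tubulin polymerization IC50: compounds preincubated with tubulin at 0.5, 1, 2, 3 and 5 µM. Reactions in PEM buffer with […], polymerization followed by reporter fluorescence at ex 360/em 420 nm, with CA-4 as reference.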

A549 [31] = assay: Induction of apoptosis in human A549 cells assessed as nuclei condensation at 50 nM after 48 hrs by Hoechst 33258 staining based fluorescence microscopic analysis; type: functional, cell-based
Method in brief: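 A549 cells (5 × 10⁴/well) allowed to adhere 48 h, then treated at 50 nM for 48 h at 37 °C. Fixed in 4% paraformaldehyde at 4 °C for 10 min and stained with Hoechst 33258 (5 µg/mL) for 30 min at room temperature. Nuclear condensation scored by fluorescence microscopy (ex 350/em 460 nm, 10X).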

[32] = Cell cycle arrest in human A549 cells assessed as accumulation at G0/G1 phase at 100 nM after 48 hrs by propidium iodide staining based flow cytometry (reference value: 78.5%); type: functional; method in brief: as §1
[33] = Cell cycle arrest in human A549 cells assessed as accumulation at G0/G1 phase at 50 nM after 48 hrs by propidium iodide staining based flow cytometry (reference value: 78.5%); type: functional; method in brief: as §1
Homo sapiens = species on record: Homo sapiens; assay: Inhibition of colchicine binding to tubulin (unknown origin) at 5 to 20 uM after 60 mins by fluorescence assay
Method in brief: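 Tubulin (3 µM) incubated with compound at 5–20 µM, with and without colchicine (3 µM), in 30 mM Tris for 60 min at 37 °C. Fluorescence read at ex 350/em 435 nm. Tris blank and the colchicine-free signal were subtracted, and values normalized to DMSO. CA-4 and vinblastine served as controls.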

| Structure (SMILES) | inhibition (A549 [1]) | Activity [3] | Activity (A549 [5]) | Activity (A549 [6]) | IC50 [9] | Activity [10] | IC50 [11] | Activity (A549 [13]) | inhibition (A549 [14]) | IC50 [16] | Activity (A549 [17]) | Activity (A549 [19]) | Activity (A549 [21]) | inhibition (Sus scrofa) | IC50 [24] | IC50 [26] | Activity [28] | Activity (A549 [29]) | IC50 [30] | Activity (A549 [31]) | further results |
| --- | --- | --- | --- | --- | --- | --- | --- | --- | --- | --- | --- | --- | --- | --- | --- | --- | --- | --- | --- | --- | --- |
| COc1cc(-c2nncn2-c2ccc(-c3nc4ccc(F)cc4s3)cc2C)cc(OC)c1OC | Active | 25.1% | 20.9% | 27.2% | 0.28 µM | 15.4% | 1.41 µM | 74.4% | Active | 0.15 µM | 22.2% | 8.2% | 0.7% | 74.4% | 0.048 µM | 0.3 µM | 14.7% | 63.9% | 1 µM | Active | Activity (A549 [2]): 15.1%; Activity (A549 [4]): 85.2%; Activity [7]: 65.5%; Activity (A549 [8]): 5.8%; Activity (A549 [12]): Dose-dependent effect; Activity (A549 [15]): 78.3%; Activity (A549 [18]): 12.8%; Activity [20]: Dose-dependent effect; Activity (A549 [22]): Active; Activity [23]: Dose-dependent effect; Activity (A549 [25]): 0.8%; Activity (A549 [27]): 10.4%; Activity [32]: 19.8%; Activity [33]: 60.6%; inhibition (Homo sapiens): Active |
| COc1ccc2nc(-c3ccc(-n4cnnc4-c4cc(OC)c(OC)c(OC)c4)c(C)c3)sc2c1 | Active | 25.9% | 12.3% | 23.7% | 0.48 µM | 17.6% | 1.13 µM | 80.5% | Active | 0.16 µM | 16.9% | 9.2% | 1.1% | 72.9% | 0.054 µM | 0.67 µM | 10.6% | 66% | 1.67 µM | Active | Activity (A549 [2]): 13.5%; Activity (A549 [4]): 87.2%; Activity [7]: 59.5%; Activity (A549 [8]): 8.1%; Activity (A549 [12]): Dose-dependent effect; Activity (A549 [15]): 77.3%; Activity (A549 [18]): 11%; Activity [20]: Dose-dependent effect; Activity (A549 [22]): Active; Activity [23]: Dose-dependent effect; Activity (A549 [25]): 1.1%; Activity (A549 [27]): 6.8%; Activity [32]: 21.5%; Activity [33]: 63.7%; inhibition (Homo sapiens): Active |
| Cc1cc(-c2nc3cc(F)ccc3s2)ccc1N |  |  | 10% |  |  |  |  | 81.8% |  |  | 16% |  |  |  |  |  |  |  |  |  |  |
| COc1ccc(/C=C\c2cc(OC)c(OC)c(OC)c2)cc1O [COMBRETASTATIN A4] | Active | 31.3% | 18% | 24.2% | 0.069 µM | 15.9% | 0.043 µM | 74.9% | Active | 0.005 µM | 21.8% | 13.3% | 1.7% | 73.2% | 0.058 µM | 0.009 µM | 12.6% | 60.8% | 1.6 µM | Active | Activity [32]: 26.1%; inhibition (Homo sapiens): Active |
